The test system of test [1] is Staphylococcus aureus. Nature of the test: Bacteriostatic activity against Panton-valentine leucocidin-positive community-acquired methicillin-resistant Staphylococcus aureus N4090440 infected in human THP-1 cells assessed as change in bacterial count after 24 hrs at pH 5.5. In kind it is functional. In short, it runs like this:
(§1)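 THP-1 macrophages infected as described previously, with a postphagocytosis inoculum of 1.5 × 10⁶ to 3.0 × 10⁶ CFU/mg cell protein. Cells were exposed 24 h to increasing extracellular antibiotic concentrations. Response is the change in log10 CFU/mg protein from the inoculum (n = 3), fitted to a Hill function. E0 and Emax were extrapolated to infinitely low and high concentrations. EC50 and static concentration (graphical interpolation) are expressed as multiples of the broth MIC at pH 5.5 or 7.4.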

Test [2] has as its system Staphylococcus aureus. Briefly: Antimicrobial activity against hospital-acquired vancomycin-intermediate Staphylococcus aureus NRS18 infected in human THP-1 cells assessed as bacterial count per mg of cell protein at high extracellular compound concentration after 24 hrs. It counts as functional. In short, it runs like this: (§2)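 Human THP-1 macrophage-like cells were infected with S. aureus to a postphagocytosis inoculum of 1.5 × 10^6 to 3.0 × 10^6 CFU/mg cell protein. Cells were then exposed 24 h to increasing extracellular antibiotic concentrations. Response was the log10 CFU change per mg protein from the postphagocytosis inoculum, n = 3. A Hill function was fitted on log-transformed axes. E0 and Emax were extrapolated to infinitely low and high concentrations. Cs was read by graphical interpolation. Concentrations were expressed as multiples of the broth MIC at pH 5.5 or pH 7.4.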

For test [3], the system named is Staphylococcus aureus. Nature of the test: Antimicrobial activity against Panton-valentine leucocidin-positive community-acquired methicillin-resistant Staphylococcus aureus isolate MEH2225605 infected in human THP-1 cells assessed as change in bacterial count after 24 hrs at pH 5.5. It counts as functional, organism-based. The conditions noted are these: isolate MEH2225605, THP-1, 24 h. In short, it runs like this: (§3)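 THP-1 human macrophages infected with S. aureus (postphagocytosis inoculum 1.5 × 10^6 to 3.0 × 10^6 CFU/mg cell protein), then incubated 24 h with increasing extracellular antibiotic concentrations. Change in log10 CFU/mg cell protein from the postphagocytosis inoculum, n = 3. Hill function fitted on log-transformed data. Low-concentration value (E0) and high-concentration value (Emax) are extrapolated. Where a pH is given, concentrations are expressed as multiples of the broth MIC at that pH.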

Test [4] has as its system Staphylococcus aureus. Briefly: Antimicrobial activity against Panton-valentine leucocidin-positive community-acquired methicillin-resistant Staphylococcus aureus STA 44 infected in human THP-1 cells assessed as change in bacterial count after 24 hrs at pH 7.4. In kind it is functional, organism-based. As to conditions: STA 44, THP-1, 24 h. In outline: as §3
Test [5] deals with Staphylococcus aureus. Nature of the test: Bacteriostatic activity against Panton-valentine leucocidin-positive community-acquired methicillin-resistant Staphylococcus aureus N4042228 infected in human THP-1 cells assessed as change in bacterial count after 24 hrs at pH 5.5. In kind it is functional. In outline:
as §1

Test [6] has as its system Staphylococcus aureus. Nature of the test: Antimicrobial activity against Panton-valentine leucocidin-positive community-acquired methicillin-resistant Staphylococcus aureus STA 44 infected in human THP-1 cells assessed as change in bacterial count after 24 hrs. It counts as functional, organism-based. As to conditions: STA 44, THP-1, 24 h. In outline:
as §3

For test [7], the system named is Staphylococcus aureus. Nature of the test: Antimicrobial activity against hospital-acquired methicillin-resistant Staphylococcus aureus […] infected in human THP-1 cells assessed as change in bacterial count after 24 hrs at pH 7.4. It counts as functional, organism-based. The conditions noted are these: THP-1, 24 h. In short, it runs like this:
as §1

The subject of test [8] is Staphylococcus aureus. Nature of the test: Bacteriostatic activity against methicillin-resistant Staphylococcus aureus ATCC 33591 infected in human keratinocytes assessed as change in bacterial count after 24 hrs. It counts as functional. In outline:
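Primary human skin keratinocytes were grown in defined keratinocyte serum-free medium, infected, then incubated 24 h with increasing extracellular drug concentrations. Response was the change in log10 CFU/mg cell protein versus the post-phagocytosis inoculum, fitted to a Hill equation with slope factor 1. Static concentration (mg/liter, total drug) was taken by graphical interpolation where CFU equalled the original inoculum.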

For test [9], the system named is Staphylococcus aureus. Nature of the test: Bacteriostatic activity against Panton-valentine leucocidin-positive community-acquired methicillin-resistant Staphylococcus aureus isolate MEH2225605 infected in human THP-1 cells assessed as change in bacterial count after 24 hrs at pH 5.5. It counts as functional. In short, it runs like this:
as §1

Test [10] deals with Staphylococcus aureus. Briefly: Ratio of MIC for beta-lactamase-negative methicillin-susceptible Staphylococcus aureus ATCC 25923 by microdilution method at pH 7.4 to ratio of MIC for beta-lactamase-negative methicillin-susceptible Staphylococcus aureus ATCC 25923 by microdilution method at pH 5.5. In kind it is functional. In outline:
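MICs were measured by broth microdilution, with the broth adjusted to pH 7.4 or pH 5.5 before inoculation. pH was confirmed at the end of the assay to within ±0.1 unit. The value is the fold decrease in MIC between pH 7.4 and pH 5.5.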

For test [11], the system named is Staphylococcus aureus. Nature of the test: Antimicrobial activity against methicillin-susceptible Staphylococcus aureus […] infected in human THP-1 cells assessed as bacterial count per mg of cell protein at high extracellular compound concentration after 24 hrs at pH 5.5. In kind it is functional. In outline: as §2
In test [12] the test system is Staphylococcus aureus. Briefly: Antimicrobial activity against Panton-valentine leucocidin-positive community-acquired methicillin-resistant Staphylococcus aureus NRS192 infected in human THP-1 cells assessed as change in bacterial count after 24 hrs at pH 7.4. It counts as functional, organism-based. The conditions noted are these: NRS192, THP-1, 24 h. In outline: as §3

Test [13] deals with Staphylococcus aureus. Briefly: Antimicrobial activity against Panton-valentine leucocidin-positive community-acquired methicillin-resistant Staphylococcus aureus N4090440 infected in human THP-1 cells assessed as change in bacterial count after 24 hrs at pH 7.4. It counts as functional, organism-based. The conditions noted are these: N4090440, THP-1, 24 h. In outline: as §3

Test [14] concerns Staphylococcus aureus. Nature of the test: Antimicrobial activity against hospital-acquired vancomycin-intermediate Staphylococcus aureus NRS18 infected in human THP-1 cells assessed as bacterial count per mg of cell protein at high extracellular compound concentration after 24 hrs at pH 7.4. In kind it is functional. In outline: as §2
The subject of test [15] is Staphylococcus aureus. Nature of the test: Bacteriostatic activity against hospital-acquired vancomycin-intermediate Staphylococcus aureus NRS18 infected in human THP-1 cells assessed as change in bacterial count after 24 hrs at pH 5.5. In kind it is functional. In outline:
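Human THP-1 macrophage-like cells were infected with S. aureus; the post-phagocytosis inoculum was 1.5 × 10^6 to 3.0 × 10^6 CFU/mg cell protein. Cells were exposed 24 h to increasing extracellular drug levels. Change in log10 CFU/mg protein from the inoculum was fitted to a Hill function (n = 3). Static concentration was read by graphical interpolation, as a multiple of the pH 5.5 broth MIC.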

For test [16], the system named is Staphylococcus aureus. Nature of the test: Antimicrobial activity against methicillin-susceptible Staphylococcus aureus NRS52 infected in human THP-1 cells assessed as change in bacterial count after 24 hrs at pH 7.4. It counts as functional, organism-based. The conditions noted are these: NRS52, THP-1, 24 h. In outline:
as §1

Test [17] deals with Staphylococcus aureus. Nature of the test: Antimicrobial activity against hospital-acquired vancomycin-intermediate Staphylococcus aureus NRS126 infected in human THP-1 cells assessed as change in bacterial count after 24 hrs at pH 5.5. In kind it is functional, organism-based. The conditions noted are these: NRS126, THP-1, 24 h. In outline:
as §1

Converted amounts (≈) assume the structure as drawn.

For the molecule `Nc1nc(/C(=N/O)C(=O)N[C@@H]2C(=O)N3C(C(=O)O)=C(/C=C4\CCN([C@@H]5CCNC5)C4=O)CS[C@H]23)ns1` [CEFTOBIPROLE], the Activity in the test on Staphylococcus aureus [1] was found to be 1.45 × MIC; in the test with Staphylococcus aureus [5] it was 1.45 × MIC; with Staphylococcus aureus [8], 1.95 mg/L; in the test with Staphylococcus aureus [9] it was 1.45 × MIC; with Staphylococcus aureus [15], 1.97 × MIC. For the same molecule, the log10cfu is recorded as -1.34 with Staphylococcus aureus [2], 1.04 with Staphylococcus aureus [11] and -0.99 in the test with Staphylococcus aureus [14]. Moreover, the EC50 with Staphylococcus aureus [3] turned out to be 0.54 × MIC; with Staphylococcus aureus [4] it was 0.33 ×MIC; with Staphylococcus aureus [6], 0.94 µg/mL (≈ 1.76 µM); in the test on Staphylococcus aureus [7], 0.28 ×MIC; in the test on Staphylococcus aureus [12] it was 0.33 ×MIC; with Staphylococcus aureus [13] it was 0.33 ×MIC. The EC50 with Staphylococcus aureus [16] came to 0.2 ×MIC; in the test with Staphylococcus aureus [17], 0.77 × MIC. Also, the “fold change (FC)” value with Staphylococcus aureus [10] was found to be 2.
